The record followed here is ChEMBL document CHEMBL1130101, “A virtual screening approach applied to the search for trypanothione reductase inhibitors” (J Med Chem, 1997).

Assay [1] concerns the target Trypanothione reductase (Trypanosoma cruzi) (UniProt P28593). As to the kind of experiment: Natural log of the value in (uM) of inhibition constant was tested against Trypanothione Reductase.
The target is the same in assay [2]. As to the kind of experiment: Percent Inhibition of trypanothione reductase activity at 28.5 uM concentration. The method in brief:
(§1)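 TR-catalysed reduction of trypanothione disulfide; the reaction rate was measured without inhibitor (r0) and with inhibitor (rinh). Percent inhibition = (r0 − rinh)/r0 × 100. Measured percentages carry an error of about 10%.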

For assay [3] the target is unchanged. As to the kind of experiment: Percent Inhibition of trypanothione reductase activity at 57 uM concentration. The method in brief: as §1
For assay [4] the target is unchanged. As to the kind of experiment: Percent Inhibition of trypanothione reductase activity at 5.7 uM concentration. The essentials: as §1

Trypanothione reductase (Trypanosoma cruzi), sequence (P28593 whole entry, looked up): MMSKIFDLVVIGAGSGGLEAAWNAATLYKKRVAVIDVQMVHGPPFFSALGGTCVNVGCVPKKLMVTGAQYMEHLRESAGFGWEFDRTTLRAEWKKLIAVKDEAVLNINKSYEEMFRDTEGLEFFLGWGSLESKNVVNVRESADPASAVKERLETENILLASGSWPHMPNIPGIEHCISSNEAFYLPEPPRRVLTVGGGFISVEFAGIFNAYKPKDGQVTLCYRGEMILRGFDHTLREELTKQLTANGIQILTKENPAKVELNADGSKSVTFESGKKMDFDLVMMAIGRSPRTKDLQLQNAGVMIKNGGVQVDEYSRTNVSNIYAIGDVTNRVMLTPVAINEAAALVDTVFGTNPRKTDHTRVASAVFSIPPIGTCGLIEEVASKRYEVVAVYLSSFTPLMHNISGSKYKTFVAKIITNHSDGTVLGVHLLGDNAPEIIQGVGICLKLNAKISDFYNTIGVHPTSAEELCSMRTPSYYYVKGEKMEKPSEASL

As to `Clc1ccc(Sc2ccc(Cl)cc2NCCCN2CCCC2)cc1`, the Natural log of inhibition constant (Ki in uM) in assay [1] came to 4.06.
In general, inhibition refers to the drop in the measured response relative to a control, in per cent. A higher inhibition goes with a strong effect. Turning to `NCc1ccccc1Sc1ccccc1CO`, the results for the inhibition in assay [2], in assay [3] and in assay [4] were 0%, 31% and 0%, respectively.
`COc1ccc(CCC(=O)NCCCNCCCCN)cc1` came in with a Natural log of inhibition constant (Ki in uM) in assay [1] of 5.82.
`Cc1ccc(Sc2ccc(F)cc2)c(NCCCN2CCN(C)CC2)c1` gave a Natural log of inhibition constant (Ki in uM) in assay [1] of 5.35.
In turn, `CN1CCN(CCCNc2cc(Cl)ccc2Sc2ccc(F)cc2)CC1` registered a Natural log of inhibition constant (Ki in uM) in assay [1] of 4.74.
On to `Clc1ccc(Sc2ccccc2)c(NCCN2CCCCC2)c1`, for which the Natural log of inhibition constant (Ki in uM) in assay [1] was found to be 6.55.
`CN1CCN(CCCNc2cc(Cl)ccc2Sc2ccccc2)CC1` showed a Natural log of inhibition constant (Ki in uM) in assay [1] of 3.3.
On the same count and under the same terms, the result for `CN1CCN(CCNc2ccccc2Sc2ccc(Cl)cc2)CC1` reads 4.38.
On to `C[C@@H]1CN(CCCn2c3ccccc3c3ccccc32)C[C@H](C)N1`, for which the inhibition in assay [2] was 15%; in assay [3], 23%; in assay [4] it was 10%.
With `COc1cc(CC2NCCc3c2[nH]c2ccccc32)ccc1O` (stereo not drawn), the inhibition in assay [2] turned out to be 13%; in assay [3], 27%; in assay [4], 0%.
`CN(C)CCNc1cc(Cl)ccc1Sc1ccccc1` gave a Natural log of inhibition constant (Ki in uM) in assay [1] of 4.38.
Turning to `NCCc1ccc(Oc2ccccc2)cc1`, the inhibition in assay [2], in assay [3] and in assay [4] was 0% in each case.
Turning to `O=C(CCc1ccc(O)c(O)c1)NCCCCNCCCNC(=O)CCc1ccc(O)c(O)c1`, in assay [1], the Natural log of inhibition constant (Ki in uM) came to 2.01.
Take `Clc1ccc(Sc2ccc(Cl)cc2NCCCN2CCCCC2)cc1`: in assay [1], the Natural log of inhibition constant (Ki in uM) is 4.09.
For the compound `NCCCNCCCCNCCCNC(=O)CCc1ccc(O)c(O)c1`, the Natural log of inhibition constant (Ki in uM) in assay [1] was found to be 4.44.
`CN(C)c1ccc(C(c2ccc(N(C)C)cc2)c2ccc(N(C)C)cc2)cc1` had a Natural log of inhibition constant (Ki in uM) in assay [1] of 1.6.
For `COc1ccc(/C=C/C(=O)NCCCCN2CCCN(C(=O)/C=C/c3ccc(OC)cc3)C2)cc1`, the Natural log of inhibition constant (Ki in uM) in assay [1] came out at 5.01.
On the same count and under the same terms, the result for `CC(=O)c1ccc(Sc2ccc(Cl)cc2NCCCN2CCN(C)CC2)cc1` reads 2.94; that for `Cc1ccc(Sc2ccccc2NCCCN2CCN(C)CC2)cc1`, 4.17.
For `NCCCNCCCNC1=C(c2c[nH]c3ccccc23)C(=O)NC1=O`, the Natural log of inhibition constant (Ki in uM) in assay [1] is 0.91.
With `CN1CCN(CCNc2cc(Cl)ccc2Sc2ccc(Cl)cc2)CC1`, the Natural log of inhibition constant (Ki in uM) in assay [1] was determined as 3.85.
`CCN(CC)CCNc1cc(Cl)ccc1Sc1ccccc1`: the Natural log of inhibition constant (Ki in uM) in assay [1] was determined as 6.21.
In the case of `Clc1ccc(Sc2ccccc2)c(NCCCN2CCCCC2)c1`, the Natural log of inhibition constant (Ki in uM) in assay [1] was determined as 3.95.
For the compound `CN1CCN(CCCCNc2ccccc2Sc2cccc(NCCCCCNc3cccc(Sc4ccccc4NCCCCN4CCN(C)CC4)c3)c2)CC1`, the Natural log of inhibition constant (Ki in uM) in assay [1] stood at 1.
In turn, `O=C(/C=C/c1ccc(O)c(O)c1)NCCCNCCCCNCCCNC(=O)/C=C/c1ccc(O)c(O)c1` gave a Natural log of inhibition constant (Ki in uM) in assay [1] of 2.77.
On the same count and under the same terms, the result for `CN1CCN(CCCNc2cc(Cl)ccc2Sc2cc(Cl)ccc2Cl)CC1` reads 3.4; that for `CN(C)CCNc1ccccc1Sc1ccc(Cl)cc1`, 4.38; that for `Cc1ccc(Sc2ccc(C)cc2NCCCN2CCN(C)CC2)cc1`, 4.38.
The compound `NCCNCCCNc1cc(Cl)ccc1Sc1ccccc1` returned a Natural log of inhibition constant (Ki in uM) in assay [1] of 3.
In the case of `N#Cc1ccc(C2NCCc3c2[nH]c2ccccc32)cc1` (stereo not drawn), the inhibition in assay [2], in assay [3] and in assay [4] was 0% throughout.
As to `Cc1cc(-c2ccccc2)nnc1NCCN1CCOCC1`, the figures for the inhibition in assay [2], in assay [3] and in assay [4] were 16%, 12% and 18%, respectively.
In assay [1], `c1ccc(Sc2ccccc2NCCCN2CCCC2)cc1` showed a Natural log of inhibition constant (Ki in uM) of 4.73.
The same measure, in the same setting: the result for `COc1ccc(/C=C/C(=O)NCCCNCCCCN)cc1` reads 5.6; that for `CN1CCN(CCCNc2cc(Cl)ccc2Sc2ccc(Cl)cc2)CC1`, 4.04.
For `Cc1ccc(Sc2ccc(Cl)cc2NCCCN2CCN(C)CC2)cc1`, in assay [1], the Natural log of inhibition constant (Ki in uM) is 3.33.
Take `Fc1ccc(C(CCCN2CCNCC2)c2ccc(F)cc2)cc1`: the inhibition in assay [2] was found to be 9%; in assay [3], 18%; in assay [4] it was 0%.
`Clc1ccc(Sc2ccccc2)c(NCCN2CCCC2)c1` displayed a Natural log of inhibition constant (Ki in uM) in assay [1] of 4.34.
For `NCCC1CCN(Cc2ccccc2)CC1`, the inhibition in assay [2], in assay [3] and in assay [4] was 0% throughout.
Turning to `Clc1ccc(C(c2ccccc2)N2CCNCC2)cc1` (stereo not drawn), the inhibition in assay [2] turned out to be 30%; in assay [3], 40%; in assay [4], 0%.
Turning to `Clc1ccc(Sc2ccccc2)c(NCCCN2CCCC2)c1`, in assay [1], the Natural log of inhibition constant (Ki in uM) was 3.78.
In assay [1], `CCN(CC)CCCNc1cc(Cl)ccc1Sc1ccccc1` returned a Natural log of inhibition constant (Ki in uM) of 3.74.
With `Clc1ccc(Sc2ccc(Cl)cc2NCCN2CCCCC2)cc1`, the Natural log of inhibition constant (Ki in uM) in assay [1] came out at 6.9.
As for `CCC(C)(C)c1ccc(OCCCCN)c(C(C)(C)CC)c1`, the inhibition in assay [2], in assay [3] and in assay [4] was 0% in each case.
`Clc1ccc(Sc2ccccc2NCCN2CCCC2)cc1`: the Natural log of inhibition constant (Ki in uM) in assay [1] is 5.08.
In the case of `COc1ccc(/C=C/C(=O)N2CCCN(CCCCN)C2)cc1`, in assay [1], the Natural log of inhibition constant (Ki in uM) was 5.01.
`CN(C)CCNc1cc(Cl)ccc1Sc1ccc(Cl)cc1` gave a Natural log of inhibition constant (Ki in uM) in assay [1] of 3.91.
Turning to `CNCCC=C1c2ccccc2CCc2ccccc21`, the inhibition in assay [2] came out at 0%; in assay [3], 25%; in assay [4], 0%.
Consider `CN(C)CCCC(CN)(c1ccccc1)c1ccccc1`, for which the inhibition in assay [2] was 9%; in assay [3], 36%; in assay [4], 0%.
On to `CN1CCN(CCNc2cc(Cl)ccc2Sc2ccccc2)CC1`, for which the Natural log of inhibition constant (Ki in uM) in assay [1] was found to be 3.68.
As for `Cc1cccc(C)c1OCC(O)CN1CCNCC1` (stereo not drawn), the inhibition came to 0% in assay [2], 7% in assay [3] and 0% in assay [4].
For `NCCCCNCCCNC(=O)CCc1ccc(O)c(O)c1`, in assay [1], the Natural log of inhibition constant (Ki in uM) amounted to 4.68.
Same read-out and setting: the result for `NCCN(CCN)CCCNc1cc(Cl)ccc1Sc1ccccc1` reads 1.5.
